In ChEMBL document CHEMBL1671655, “Anidulafungin is fungicidal and exerts a variety of postantifungal effects against Candida albicans, C. glabrata, C. parapsilosis, and C. krusei isolates” (2009):
In brackets after ≈: the same amount, converted by molar mass. Activity calls are given as the source filed them. The rule behind the calls is not given here. Starred links: 1 amine or outer side, 2 acyl side, 3 side chain; linkers in the order of their positions; H or OH if unused. Positions of bridges follow the written chain, without caps; N, C: chain ends. Non-standard residues stand in square brackets, D forms with d. Residues, ends and D or L forms follow the SMILES beside them. *: point of attachment. pTerphenylCO(4''-OnC5H11) = CCCCCOc1ccc(-c2ccc(-c3ccc(C(=O)*)cc3)cc2)cc1; Orn(4R-OH,5R-OH) = O=C([C@H](C[C@@H](O)[C@@H](O)N[*:3])N[*:1])[*:2]; hTyr(3S-OH,4S-OH) = N[C@H](C(=O)O)[C@H](O)[C@@H](O)c1ccc(O)cc1; Pro(3S-OH,4S-Me) = C[C@H]1CN[C@H](C(=O)O)[C@H]1O; Hyp = O=C(O)[C@@H]1C[C@@H](O)CN1

Columns and labels:
[1] = system: Candida parapsilosis; assay: Fungicidal activity against Candida parapsilosis isolate 1 assessed as log reduction in bacterial count at 4 times MIC after 48 hrs by time-kill analysis; type: functional; details: Lodderomyces parapsilosis, isolate 1, 48 h
Method in brief: (§1)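 Isolates subcultured twice on SDA, suspended to 0.5 McFarland, giving ~1 x 10^5 to 5 x 10^5 CFU/ml in MOPS-buffered RPMI 1640 (pH 7.0) with or without drug at multiples of MIC (MIC by CLSI M27-A3). Tubes shaken at 35°C with continuous drug. Sampled at 0–48 h, diluted 10-fold and plated on SDA; CFU counted after 48 h at 35°C. Run twice per isolate; means.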

[2] = system: Candida parapsilosis; assay: Fungicidal activity against Candida parapsilosis isolate 1 assessed as log reduction in bacterial count at MIC after 48 hrs by time-kill analysis; type: functional; details: Lodderomyces parapsilosis, isolate 1, 48 h
Method in brief: (§2)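 Isolates subcultured twice on SDA, then suspended to 0.5 McFarland and diluted into RPMI 1640 (MOPS, pH 7.0) with or without anidulafungin, giving about 1 x 10^5 to 5 x 10^5 CFU/ml. Tubes were shaken at 35°C. Samples were taken at 0, 2, 4, 8, 12, 24 and 48 h, serially diluted 10-fold, plated on SDA, and CFU counted after 48 h at 35°C. Each isolate was run twice; mean values.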

[3] = system: Candida parapsilosis; assay: Fungicidal activity against Candida parapsilosis isolate S assessed as log reduction in bacterial count at 4 times MIC after 48 hrs by time-kill analysis; type: functional; details: Lodderomyces parapsilosis; method in brief: as §2
[4] = system: Nakaseomyces glabratus; assay: Fungicidal activity against Candida glabrata isolate 2 assessed as log reduction in bacterial count at 16 times MIC after 48 hrs by time-kill analysis; type: functional; details: isolate 2, 48 h; method in brief: as §1
[5] = system: Nakaseomyces glabratus; assay: Fungicidal activity against Candida glabrata isolate 3 assessed as log reduction in bacterial count at MIC after 48 hrs by time-kill analysis; type: functional; details: isolate 3, 48 h; method in brief: as §1
[6] = system: Pichia kudriavzevii; assay: Fungicidal activity against Candida krusei isolate ATCC 6258 assessed as log reduction in bacterial count at 4 times MIC after 48 hrs by time-kill analysis; type: functional; details: isolate ATCC 6258, 48 h; method in brief: as §1
[7] = system: Candida albicans; assay: Fungicidal activity against Candida albicans isolate 1 assessed as log reduction in bacterial count at 4 times MIC after drug exposure for 1 hr followed by washout measured after 48 hrs in the absence of drug by PAFE study; type: functional
Method in brief: (§3)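 Starting inoculum ~1 x 10^5 to 5 x 10^5 CFU/ml in MOPS-buffered RPMI 1640 (pH 7.0) with drug at multiples of the CLSI M27-A3 MIC. After 1 h at 35°C, cells washed and centrifuged three times at 1,400 x g for 10 min, then resuspended in warm drug-free RPMI. Shaken at 35°C and plated on SDA at 0–48 h; CFU counted after 48 h. Run twice per isolate; means.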

[8] = system: Candida parapsilosis; assay: Fungicidal activity against Candida parapsilosis isolate A assessed as log reduction in bacterial count at 16 times MIC after drug exposure for 1 hr followed by washout measured after 48 hrs in the absence of drug by PAFE study; type: functional; details: Lodderomyces parapsilosis
Method in brief: (§4)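 Inoculum about 1 x 10^5 to 5 x 10^5 CFU/ml in RPMI 1640 (MOPS, pH 7.0) with drug, shaken at 35°C for 1 h. Cells were then washed and centrifuged at 1,400 x g for 10 min (3 cycles) and resuspended in warm drug-free RPMI. Samples plated on SDA at 0, 2, 4, 8, 12, 24 and 48 h; CFU counted after 48 h at 35°C. Run twice per isolate; means.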

[9] = system: Candida parapsilosis; assay: Fungicidal activity against Candida parapsilosis isolate A assessed as log reduction in bacterial count at 4 times MIC after drug exposure for 1 hr followed by washout measured after 48 hrs in the absence of drug by PAFE study; type: functional; details: Lodderomyces parapsilosis; method in brief: as §4
[10] = system: Nakaseomyces glabratus; assay: Fungicidal activity against Candida glabrata isolate 1 assessed as log reduction in bacterial count at 16 times MIC after drug exposure for 1 hr followed by washout measured after 48 hrs in the absence of drug by PAFE study; type: functional; method in brief: as §3
[11] = system: Nakaseomyces glabratus; assay: Fungicidal activity against Candida glabrata isolate 1 assessed as log reduction in bacterial count at MIC after drug exposure for 1 hr followed by washout measured after 48 hrs in the absence of drug by PAFE study; type: functional; method in brief: as §3
[12] = system: Candida parapsilosis; assay: Antifungal activity against Candida parapsilosis by NCCLS M27A broth microdilution method; type: functional; details: Lodderomyces parapsilosis
[13] = system: Pichia kudriavzevii; assay: Antifungal activity against Candida krusei by NCCLS M27A broth microdilution method; type: functional
[14] = system: Candida albicans; assay: Antifungal activity against Candida albicans isolate 2 by CLSI M27-A3 broth microdilution method; type: functional
Method in brief: (§5)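 CLSI M27-A3 broth microdilution in RPMI 1640 buffered to pH 7.0 with MOPS. Starting inoculum 0.5 x 10^3 to 2.5 x 10^3 cells/ml, incubated at 35°C. MIC read as the lowest concentration giving >50% growth reduction versus control. Each isolate tested on at least three occasions.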

[15] = system: Candida parapsilosis; assay: Antifungal activity against Candida parapsilosis isolate A by CLSI M27-A3 broth microdilution method; type: functional; details: Lodderomyces parapsilosis; method in brief: as §5
[16] = system: Candida albicans; assay: Increase in susceptibility to SDS in Candida albicans ATCC 90028 assessed as cell wall damage at MIC after 1 hr relative to control; type: functional, organism-based
Method in brief: (§6)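 Cells recovered 8 h after a 1-h drug exposure were grown in YPD with 1% glucose to exponential phase and adjusted to OD599 0.1. Undiluted culture and 10-fold serial dilutions were spotted onto YPD plates containing SDS (0.01 to 0.04%), then incubated 72 h at 30°C. Growth compared with unexposed control cells; triplicate.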

[17] = system: Candida albicans; assay: Increase in susceptibility to SDS in Candida albicans isolate 1 assessed as cell wall damage at 4 times MIC after 1 hr relative to control; type: functional, organism-based; method in brief: as §6
[18] = system: Nakaseomyces glabratus; assay: Increase in susceptibility to SDS in Candida glabrata isolate 1 assessed as cell wall damage at 4 times MIC after 1 hr relative to control; type: functional, organism-based; method in brief: as §6
[19] = system: Nakaseomyces glabratus; assay: Increase in susceptibility to calcofluor white in Candida glabrata isolate 3 assessed as cell wall damage at MIC after 1 hr relative to control; type: functional, organism-based
Method in brief: (§7)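 Cells recovered 8 h after a 1-h drug exposure were grown to exponential phase in YPD with 1% glucose and adjusted to OD599 0.1. Undiluted and 10-fold serially diluted cultures were spotted onto YPD plates containing calcofluor white, then incubated at 30°C for 72 h. Growth compared with no-drug control cells; triplicate.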

[20] = system: Candida albicans; assay: Increase in susceptibility to calcofluor white in Candida albicans isolate 1 assessed as cell wall damage at 4 times MIC after 1 hr relative to control; type: functional, organism-based; method in brief: as §7
[21] = system: Candida albicans; assay: Increase in susceptibility to calcofluor white in Candida albicans ATCC 90028 assessed as cell wall damage at 4 times MIC after 1 hr relative to control; type: functional, organism-based; method in brief: as §7
[22] = system: Nakaseomyces glabratus; assay: Increase in susceptibility to calcofluor white in Candida glabrata isolate 1 assessed as cell wall damage at 4 times MIC after 1 hr relative to control; type: functional, organism-based; method in brief: as §7
[23] = system: Pichia kudriavzevii; assay: Antifungal activity against Candida krusei isolate 1 assessed as cell wall damage at 4 times MIC by Transmission electron microscopy; type: functional, organism-based
Method in brief: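 Cells recovered 8 h after a 1-h drug exposure were grown on SDA for 24 h at 35°C. Colonies fixed at 4°C in 0.1 M cacodylate (pH 7.2) with 2% glutaraldehyde and 2% paraformaldehyde, ethanol-dehydrated and embedded in Lowicryl K4M. Thin sections examined by transmission EM.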

CCCCCOc1ccc(-c2ccc(-c3ccc(C(=O)N[C@H]4C[C@@H](O)[C@@H](O)NC(=O)[C@@H]5[C@@H](O)[C@@H](C)CN5C(=O)[C@H]([C@@H](C)O)NC(=O)[C@H]([C@H](O)[C@@H](O)c5ccc(O)cc5)NC(=O)[C@@H]5C[C@@H](O)CN5C(=O)[C@H]([C@@H](C)O)NC4=O)cc3)cc2)cc1 [ANIDULAFUNGIN] ({pTerphenylCO(4''-OnC5H11)}-[Orn(4R-OH,5R-OH)]T[Hyp][hTyr(3S-OH,4S-OH)]T[Pro(3S-OH,4S-Me)]; lactam 1-C)
log reduction [1]: 3.07 log CFU/ml | log reduction [2]: 1.65 log CFU/ml | log reduction [3]: 2.77 log CFU/ml | log reduction [4]: 3.14 log CFU/ml | log reduction [5]: 1 log CFU/ml | log reduction [6]: 2.94 log CFU/ml | log reduction [7]: 1.18 | log reduction [8]: 3.47 | log reduction [9]: 2.54 | log reduction [10]: 3.36 | log reduction [11]: 0.89 | MIC90 [12]: 2 µg/mL (≈ 1.75 µM) | MIC90 [13]: 0.06 µg/mL (≈ 0.0526 µM) | MIC [14]: 0.03 µg/mL (≈ 0.0263 µM) | MIC [15]: 2 µg/mL (≈ 1.75 µM) | Activity [16]: Active | Activity [17]: Active | Activity [18]: Active | Activity [19]: Active | Activity [20]: Active | Activity [21]: Active | Activity [22]: Active | Activity [23]: Active
